Measured values taken from ChEMBL document CHEMBL1154279, “Cytotoxic compounds from the stems of Cinnamomum tenuifolium” (J Nat Prod, 2009).
Activity calls are given as the source filed them. No cut-off for these calls is given here.

How the values were obtained:
DU-145 [1] = assay: Cell cycle arrest in human DU145 cells assessed as accumulation of cells at sub-G1 phase at 1 uM after 24 hrs using propidium iodide stain by flow cytometry; format: functional
Summary of the method: (§1)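 DU145 cells treated with 1, 5, 10 or 100 µM for 24 or 72 h; vehicle 1% DMSO in water. Adherent and floating cells pooled, fixed in PBS-MeOH (1:2) at 4 °C for at least 18 h, then stained 30 min at room temperature in the dark with propidium iodide 50 µg/mL plus RNase A 50 µg/mL. Flow cytometry, excitation 488 nm, emission above 580 nm, doublets gated out. Sub-G1 region taken as DNA damage; at least three runs.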

DU-145 [2] = assay: Induction of apoptosis in human DU145 cells assessed as PARP activation at 100 uM by ELISA; format: functional, cell-based
DU-145 [3] = assay: Cell cycle arrest in human DU145 cells assessed as accumulation of cells at sub-G1 phase after 24 hrs using propidium iodide stain by flow cytometry; format: functional, cell-based; summary of the method: as §1
DU-145 [4] = assay: Cell cycle arrest in human DU145 cells assessed as accumulation of cells at G2/M phase at 5 uM after 24 hrs using propidium iodide stain by flow cytometry; format: functional; summary of the method: as §1
DU-145 [5] = assay: Cytotoxicity against human DU145 cells at 100 uM after 72 hrs by XTT assay; format: functional, cell-based
Summary of the method: (§2)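 Prostate cancer cells in RPMI-1640 with 10% FBS, 37 °C, 5% CO2, grown to 70–80% confluence and treated at 0.1–100 µM for 24, 48 and 72 h. XTT labeling for 4 h at 37 °C, absorbance 450 nm (reference 650 nm) against control wells. IC50 derived from the mean of eight wells; taxol and cisplatin served as positive controls.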

DU-145 [6] = assay: Induction of apoptosis in human DU145 cells assessed as caspase9 activation by ELISA; format: functional, cell-based; details: TDE = time-dependent effect
Summary of the method: (§3)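 DU145 cells treated with 10 µM for 1, 3, 6, 12 and 24 h and lysed. Lysate (60 µg) incubated with Ac-DEVD-pNA or Ac-LEHD-pNA in PIPES buffer pH 7.2 at 37 °C for 1 h in the dark. pNA release read at 405 nm and expressed as percent change against untreated control.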

DU-145 [7] = assay: Increase of intracellular hydrogen peroxide and or peroxide in human DU145 cells at 50 uM after 24 hrs by DCFH-DA assay relative to control; format: functional
Summary of the method: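 DU145 cells (1 × 10^4 per well) treated with 1, 10 or 50 µM for 6–24 h, then loaded with 10 µM DCFH-DA in serum-free medium for 30 min at 37 °C in the dark. DCF fluorescence read by spectrofluorimeter (ex 495, em 530 nm) within 15 min; five experiments.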

DU-145 [8] = assay: Induction of apoptosis in human DU145 cells assessed as increase in intracellular ROS level at 10 uM by DCHF-DA assay; format: functional, cell-based
LNCaP = assay: Cytotoxicity against human LNCAP cells after 72 hrs by XTT assay; format: functional, cell-based; details: 24 h, in the assay text read “after 24 hrs” for “after 72 hrs”; summary of the method: as §2
DU-145 [9] = assay: Cell cycle arrest in human DU145 cells assessed as accumulation of cells at G1 phase at 1 uM after 72 hrs using propidium iodide stain by flow cytometry; format: functional; summary of the method: as §1
DU-145 [10] = assay: Cell cycle arrest in human DU145 cells assessed as accumulation of cells at G1 phase at 10 uM after 24 hrs using propidium iodide stain by flow cytometry; format: functional; summary of the method: as §1
DU-145 [11] = assay: Induction of apoptosis in human DU145 cells assessed as formation of granulation of nucleus after 24 hrs by Hoechst 33342 stainig; format: functional, cell-based
Summary of the method: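 DU145 cells exposed to 1 and 100 µM for 24 h, vehicle 1% DMSO. Fixed in 3.7% paraformaldehyde, stained with Hoechst 33342 (5 µg/mL) at 37 °C for 1 h and examined by fluorescence microscopy. Cells with reduced nuclear size, chromatin condensation or nuclear fragmentation scored as apoptotic.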

DU-145 [12] = assay: Increase in the ratio of cytochrome C concentration from cytosol to mitochondria in human DU145 cells at 100 uM after 24 hrs by ELISA; format: functional, cell-based
Summary of the method: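 DU145 cells given 100 µM or DMSO vehicle for 6–24 h at 37 °C. Cytosolic fraction released with digitonin buffer on ice for 5 min; mitochondrial fraction taken by Triton/deoxycholate/SDS lysis and a 10000g spin. Cytochrome c in each fraction measured by ELISA and expressed as a cytosol/mitochondria ratio; three experiments, ANOVA with Dunnett's test.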

DU-145 [13] = assay: Cell cycle arrest in human DU145 cells assessed as accumulation of cells at sub-G1 phase at 100 uM after 72 hrs using propidium iodide stain by flow cytometry; format: functional; summary of the method: as §1
DU-145 [14] = assay: Cell cycle arrest in human DU145 cells assessed as accumulation of cells at S phase at 10 uM after 72 hrs using propidium iodide stain by flow cytometry; format: functional; summary of the method: as §1
DU-145 [15] = assay: Cell cycle arrest in human DU145 cells assessed as accumulation of cells at sub-G1 phase at 1 uM after 72 hrs using propidium iodide stain by flow cytometry; format: functional; summary of the method: as §1
DU-145 [16] = assay: Cell cycle arrest in human DU145 cells assessed as accumulation of cells at sub-G1 phase at 100 uM after 24 hrs using propidium iodide stain by flow cytometry; format: functional; summary of the method: as §1
DU-145 [17] = assay: Antiproliferative activity in human DU145 cells at 10 uM after 24 hrs by XTT assay in the presence of Ac-DEVD-CMK; format: functional, cell-based
Summary of the method: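 DU145 cells pretreated 60 min with 50 µM Ac-DEVD-CMK or 50 µM Ac-LEHD-CMK, then exposed to 10 µM compound for 24 h (vehicle 1% DMSO in water). Proliferation read by XTT: labeling mixture added for 4 h at 37 °C, OD 450 nm (reference 650 nm) versus control wells; mean ± SE of three experiments.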

DU-145 [18] = assay: Induction of apoptosis in human DU145 cells assessed as caspase9 activation after 24 hrs by ELISA; format: functional, cell-based; details: TDE = time-dependent effect; summary of the method: as §3
DU-145 [19] = assay: Cell cycle arrest in human DU145 cells assessed as accumulation of cells at G2/M phase at 1 uM after 72 hrs using propidium iodide stain by flow cytometry; format: functional; summary of the method: as §1
DU-145 [20] = assay: Cell cycle arrest in human DU145 cells assessed as accumulation of cells at S phase at 10 uM after 24 hrs using propidium iodide stain by flow cytometry; format: functional; summary of the method: as §1
DU-145 [21] = assay: Cytotoxicity against human DU145 cells after 72 hrs by XTT assay; format: functional, cell-based; details: DU-145, 24 h, in the assay text read “after 24 hrs” for “after 72 hrs”
DU-145 [22] = assay: Cell cycle arrest in human DU145 cells assessed as accumulation of cells at S phase at 100 uM after 72 hrs using propidium iodide stain by flow cytometry; format: functional; summary of the method: as §1
DU-145 [23] = assay: Cell cycle arrest in human DU145 cells assessed as accumulation of cells at G2/M phase at 100 uM after 24 hrs using propidium iodide stain by flow cytometry; format: functional; summary of the method: as §1

Which Activity (DU-145 [1]) does the source give for `CCCCCCCCCCCCCCCCCCCCCCCC/C=C(/C(=O)OC)[C@@H](O)C(C)=O` [SECOTENUIFOLIDE A] here?
The Activity was 6.56%.

And the Activity (DU-145 [2])?
Its Activity is “Active”.

What about the Activity (DU-145 [3]) of the same compound?
Its Activity is “Dose-dependent effect”.

And the Activity (DU-145 [4])?
Its Activity is 37.88%.

What about the Activity (DU-145 [5]) of the same compound?
Its Activity is “Active”.

And the Activity (DU-145 [6])?
Its Activity is “tde”.

And the “fold change (FC)” value (DU-145 [7])?
The value was 2.5.

And the Activity (DU-145 [8])?
Its Activity is “Active”.

And the EC50 (LNCaP)?
The EC50 was under 7 µM.

And the IC50 (LNCaP)?
The IC50 was 6.76 µM.

What about the Activity (DU-145 [9]) of the same compound?
Its Activity is 53.11%.

What about the Activity (DU-145 [10]) of the same compound?
The Activity was 36.97%.

What about the Activity (DU-145 [11]) of the same compound?
The Activity was “Active”.

What about the Activity (DU-145 [12]) of the same compound?
The Activity was “Active”.

What about the Activity (DU-145 [13]) of the same compound?
The Activity was 32.57%.

What about the Activity (DU-145 [14]) of the same compound?
The Activity was 3.62%.

What about the Activity (DU-145 [15]) of the same compound?
The Activity was 9.75%.

And the Activity (DU-145 [16])?
The Activity was 24.88%.

And the Activity (DU-145 [17])?
Its Activity is “inactive”.

And the Activity (DU-145 [18])?
The Activity was “tde”.

And the Activity (DU-145 [19])?
The Activity was 33.68%.

What about the Activity (DU-145 [20]) of the same compound?
The Activity was 3.8%.

What about the EC50 (DU-145 [21]) of the same compound?
The EC50 was under 7 µM.

What about the IC50 (DU-145 [21]) of the same compound?
Its IC50 is 5.2 µM.

And the Activity (DU-145 [22])?
Its Activity is 5.38%.

And the Activity (DU-145 [23])?
The Activity was 26.4%.
